In one experiment the test system is Streptococcus agalactiae. The experiment is described as follows: Antimicrobial activity against Streptococcus agalactiae after 24 hrs by two-fold dilution method. It is filed as functional. The gist of the method: (§1)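 Two-fold serial dilution assay reporting MIC in μg/mL, run alongside Staphylococcus aureus, Escherichia coli, Bacillus subtilis and Streptococcus agalactiae. Tobramycin served as positive control.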

A further experiment concerns Staphylococcus aureus. The experiment is described as follows: Antimicrobial activity against Staphylococcus aureus after 24 hrs by two-fold dilution method. It is filed as functional. The gist of the method: as §1
Another experiment relates to Escherichia coli. The experiment is described as follows: Antimicrobial activity against Escherichia coli at 128 ug/ml after 24 hrs by two-fold dilution method. It counts as functional, organism-based.
The next experiment concerns Bacillus subtilis. Kind of experiment: Antimicrobial activity against Bacillus subtilis at 128 ug/ml after 24 hrs by two-fold dilution method. It counts as functional, organism-based.

In brackets after ≈: the same amount, converted by molar mass. Activity calls are given as the source filed them. No cut-off for these calls is given here.

As to `CCC(=O)O[C@H]1C[C@@]2(C)[C@@H](CC[C@H]3[C@@]4(C)C=CC(=O)[C@@H](C)[C@@H]4[C@H](OC(C)=O)C(=O)[C@@]32C)/C1=C(\CCC=C(C)C)C(=O)O`, the MIC in the experiment with Streptococcus agalactiae and with Staphylococcus aureus was 16 µg/mL (≈ 27.5 µM) in each case. For the same molecule, the outcome with Escherichia coli and in the experiment on Bacillus subtilis was inactive.

For `CC(=O)O[C@H]1C[C@@]2(C)[C@@H](CC[C@H]3[C@@]4(C)C=CC(=O)[C@@H](C)[C@@H]4[C@H](OC(C)=O)C(=O)[C@@]32C)/C1=C1\CC[C@H](C(C)(C)O)OC1=O`, the MIC in the experiment on Streptococcus agalactiae and in the experiment on Staphylococcus aureus was greater than 128 µg/mL throughout. Besides, the outcome with Escherichia coli and with Bacillus subtilis was inactive.

For the molecule `CC(=O)O[C@@H]1C(=O)[C@@]2(C)[C@@H](CC[C@H]3C4=C(CCC=C(C)C)C(=O)O[C@H]4C[C@@]32C)[C@@]2(C)CCC(=O)[C@@H](C)[C@H]12`, the MIC in the experiment on Streptococcus agalactiae and in the experiment on Staphylococcus aureus was greater than 128 µg/mL each time. For the same molecule, the outcome in the experiment with Escherichia coli and in the experiment on Bacillus subtilis was inactive.

For `CC(=O)O[C@H]1C[C@@]2(C)[C@@H](CC[C@H]3[C@@]4(C)C=CC(=O)[C@@H](C)[C@@H]4[C@H](OC(C)=O)C(=O)[C@@]32C)/C1=C1\CC[C@@H](C(C)(C)O)OC1=O`, the MIC was 64 µg/mL (≈ 109 µM) in the experiment with Streptococcus agalactiae and greater than 128 µg/mL against Staphylococcus aureus. Moreover, the result in the experiment on Escherichia coli and in the experiment with Bacillus subtilis was inactive.

Take `CC(=O)O[C@@H]1C(=O)[C@@]2(C)[C@@H](CC[C@H]3C4=C(CCC=C(C)C)C(=O)O[C@H]4C[C@@]32C)[C@@]2(C)C=CC(=O)[C@@H](C)[C@H]12`: the MIC against Streptococcus agalactiae and in the experiment with Staphylococcus aureus was greater than 128 µg/mL each time. In addition, the outcome in the experiment with Escherichia coli and in the experiment with Bacillus subtilis was inactive.

`CC(C)=CCCC1=C2[C@H](C[C@@]3(C)[C@H]2CC[C@H]2[C@@]4(C)CCC(=O)[C@@H](C)[C@@H]4[C@H](O)C(=O)[C@@]23C)OC1=O`: the MIC in the experiment with Streptococcus agalactiae and in the experiment with Staphylococcus aureus was greater than 128 µg/mL in each case. For the same molecule, the outcome with Escherichia coli and with Bacillus subtilis was inactive.

On to `CCC(=O)O[C@@H]1C(=O)[C@@]2(C)[C@@H](CC[C@H]3/C(=C(\CCC=C(C)C)C(=O)O)[C@@H](OC(C)=O)C[C@@]32C)[C@@]2(C)C=CC(=O)[C@@H](C)[C@H]12`, for which the MIC against Streptococcus agalactiae is 2 µg/mL (≈ 3.43 µM); against Staphylococcus aureus it was 8 µg/mL (≈ 13.7 µM). The outcome in the experiment on Escherichia coli and in the experiment on Bacillus subtilis was inactive.

As to `CC(C)=CCCC1=C2[C@H](C[C@@]3(C)[C@H]2CC[C@H]2[C@@]4(C)C=CC(=O)[C@@H](C)[C@@H]4[C@H](O)C(=O)[C@@]23C)OC1=O`, the MIC with Streptococcus agalactiae and in the experiment on Staphylococcus aureus was greater than 128 µg/mL in each case. Besides, the outcome in the experiment with Escherichia coli and in the experiment on Bacillus subtilis was inactive.

On to `CC(=O)O[C@H]1C[C@@]2(C)[C@@H](CC[C@H]3[C@@]4(C)C=CC(=O)[C@@H](C)[C@@H]4[C@H](OC(C)=O)C(=O)[C@@]32C)/C1=C(\CCC=C(C)C)C(=O)O` [HELVOLIC ACID], for which the MIC came to 8 µg/mL (≈ 14.1 µM) in the experiment on Streptococcus agalactiae and 16 µg/mL (≈ 28.1 µM) against Staphylococcus aureus. For the same molecule, the result in the experiment on Escherichia coli and in the experiment on Bacillus subtilis was inactive.

Consider `NC[C@H]1O[C@H](O[C@H]2[C@H](O)[C@@H](O[C@H]3O[C@H](CO)[C@@H](O)[C@H](N)[C@H]3O)[C@H](N)C[C@@H]2N)[C@H](N)C[C@@H]1O` [TOBRAMYCIN], for which the MIC in the experiment on Streptococcus agalactiae stood at 32 µg/mL (≈ 68.4 µM); in the experiment on Staphylococcus aureus, 1 µg/mL (≈ 2.14 µM).

Take `CCC(=O)O[C@@H]1C(=O)[C@@]2(C)[C@@H](CC[C@H]3C4=C(CCC=C(C)C)C(=O)O[C@H]4C[C@@]32C)[C@@]2(C)C=CC(=O)[C@@H](C)[C@H]12`: the MIC in the experiment with Streptococcus agalactiae and against Staphylococcus aureus was greater than 128 µg/mL throughout. Moreover, the result in the experiment on Escherichia coli and with Bacillus subtilis was inactive.

These data come from ChEMBL document CHEMBL4196135, “Helvolic Acid Derivatives with Antibacterial Activities against Streptococcus agalactiae from the Marine-Derived Fungus Aspergillus fumigatus HNMF0047” (2018).
